# From ChEMBL document CHEMBL4715781, “Exploration of bivalent ligands targeting putative mu opioid receptor and chemokine receptor CCR5 dimerization” (Bioorg Med Chem, 2016)
# The source made the active and inactive calls. No cut-off for these calls is given here.
# Columns and labels:
# Mu-type opioid receptor [1] = target: Mu-type opioid receptor (Homo sapiens, UniProt P35372); test: Antagonist activity at human MOR transfected in CHO cells co-transfected with Gqi5 assessed as inhibition of DAMGO-induced calcium mobilization incubated for 15 mins prior to DAMGO addition and measured for 90 secs by Fluo-4AM dye based fluorescence analysis; format: functional, cell-based
# Mu-type opioid receptor (Homo sapiens, UniProt P35372), sequence (P35372 whole entry): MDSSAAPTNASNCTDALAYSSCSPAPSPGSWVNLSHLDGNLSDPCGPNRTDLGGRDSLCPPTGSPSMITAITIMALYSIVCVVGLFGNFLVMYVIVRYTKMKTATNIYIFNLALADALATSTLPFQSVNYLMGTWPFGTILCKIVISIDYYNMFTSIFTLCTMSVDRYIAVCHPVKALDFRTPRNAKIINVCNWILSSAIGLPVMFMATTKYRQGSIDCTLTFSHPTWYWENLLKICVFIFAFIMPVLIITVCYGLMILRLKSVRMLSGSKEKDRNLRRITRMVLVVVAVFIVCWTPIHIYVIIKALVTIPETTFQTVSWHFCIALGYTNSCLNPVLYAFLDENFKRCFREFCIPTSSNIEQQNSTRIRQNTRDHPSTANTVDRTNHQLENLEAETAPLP
# How it was run: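 Gqi5-transfected hMOR-CHO cells plated at 20,000/well and used 48 h after transfection. Loaded 30 min with Fluo-4 AM/probenecid in HBSS:HEPES, then ligands added for 15 min. IC50 from non-linear regression of peak heights. Three repeats.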
# Mu-type opioid receptor [2] = target: Mu-type opioid receptor (Mus musculus, UniProt P42866); test: Displacement of [3H]NLX from mouse MOR expressed in CHO cell membrane incubated for 90 mins by liquid scintillation spectrophotometry; format: cell membranes
# Mu-type opioid receptor (Mus musculus, UniProt P42866), sequence (P42866 whole entry): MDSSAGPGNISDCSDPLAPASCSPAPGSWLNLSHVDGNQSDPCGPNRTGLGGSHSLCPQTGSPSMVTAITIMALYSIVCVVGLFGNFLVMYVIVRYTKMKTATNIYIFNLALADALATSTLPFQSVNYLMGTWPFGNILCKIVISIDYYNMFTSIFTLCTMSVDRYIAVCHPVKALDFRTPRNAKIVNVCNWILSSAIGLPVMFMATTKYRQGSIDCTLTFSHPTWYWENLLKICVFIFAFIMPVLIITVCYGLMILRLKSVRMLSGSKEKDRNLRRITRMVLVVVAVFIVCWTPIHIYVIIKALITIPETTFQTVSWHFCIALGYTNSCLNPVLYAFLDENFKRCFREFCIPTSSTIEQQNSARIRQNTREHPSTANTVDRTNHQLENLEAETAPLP
# How it was run: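 mMOR-CHO membranes incubated 90 min at 30 °C with 2 nM [3H]naloxone and varying unlabeled ligand. Bound ligand collected by rapid GF-B filtration with 3 ice-cold Tris washes and counted by scintillation (45% efficiency). Competitor IC50 used to derive Ki. At least three independent experiments.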
# [3] = target: T1, C-C chemokine receptor type 5 (Homo sapiens, UniProt P51681); test: Antagonist activity at CCR5 receptor in human MOLT4 cells transfected with Gqi5 assessed as inhibition of RANTES-induced calcium mobilization incubated for 15 mins prior to RANTES addition and measured for 120 secs by Fluo-4AM dye based fluorescence analysis; format: functional, cell-based, MOLT-4
# How it was run: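 CCR5-MOLT-4 cells transfected with Gqi5, assayed 48 h later at 25,000 cells/well. Fluo-4 AM/probenecid loading for 45 min, then ligands for 15 min. IC50 from non-linear regression of peak heights. Three repeats.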
# Target sequence in this assay (P51681 whole entry): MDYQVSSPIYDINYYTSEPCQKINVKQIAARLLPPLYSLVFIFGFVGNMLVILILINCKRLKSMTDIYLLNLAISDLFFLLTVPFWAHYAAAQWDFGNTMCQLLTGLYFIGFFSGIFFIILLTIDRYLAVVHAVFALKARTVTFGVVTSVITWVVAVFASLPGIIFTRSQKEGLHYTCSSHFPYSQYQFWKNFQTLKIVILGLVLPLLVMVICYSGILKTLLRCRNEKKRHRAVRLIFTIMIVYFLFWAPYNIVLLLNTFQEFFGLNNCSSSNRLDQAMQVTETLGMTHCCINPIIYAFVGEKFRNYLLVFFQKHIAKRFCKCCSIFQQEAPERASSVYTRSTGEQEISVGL
# [4] = system: Human immunodeficiency virus 1; test: Antiviral activity against HIV-1 BAL infected in human macrophages assessed as reduction in p24 production at 1 uM treated for 1 hr prior to viral infection and measured after 5 days by ELISA; format: functional, organism-based; conditions: Macrophage, time 5.0 day
# How it was run: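 Macrophages derived from PBMCs with M-CSF (100 ng/mL) for 6 days, plated at 1 × 10^5 cells/mL and stimulated 48 h with IL-2/PHA. Polybrene for 30 min, compound (10–1000 nM) for 1 h before HIV-1 BaL (p24 1000 pg/mL). p24 in supernatant and lysate measured by ELISA 5 days post-infection. ANOVA with Dunnett's test.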
# [5] = system: Human immunodeficiency virus 1; test: Antiviral activity against HIV-1 BAL infected in human PBMC assessed as reduction in p24 production at 10 to 1000 nM treated for 1 hr prior to viral infection and measured after 5 days by ELISA; format: functional, organism-based; conditions: dose 10-1000 nM, time 5.0 day
# How it was run: (§1)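 Ficoll-isolated human PBMCs plated at 1 × 10^5 cells/mL and stimulated 48 h with IL-2 (100 ng/mL) and PHA (5 µg/mL). Then polybrene (2 µg/mL) for 30 min, compound at 10, 100 or 1000 nM for 1 h, and infection with R5-tropic HIV-1 BaL (p24 1000 pg/mL). Supernatant and RIPA lysate p24 measured by ELISA at day 5. Dunnett's test against infection alone.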
# [6] = system: Human immunodeficiency virus 1; test: Antiviral activity against HIV-1 BAL infected in human astrocytes assessed as reduction in p24 production at 10 to 1000 nM treated for 1 hr prior to viral infection and measured after 5 days by ELISA; format: functional, organism-based; conditions: Astrocyte, dose 10-1000 nM, time 5.0 day
# How it was run: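 Primary human astrocytes plated at 1 × 10^5 cells/mL and stimulated 48 h with IL-2 (100 ng/mL) and PHA (5 µg/mL). Polybrene for 30 min, then compound at 10, 100, 1000 nM for 1 h before infection with HIV-1 BaL (p24 1000 pg/mL). p24 ELISA on supernatants and lysates at day 5.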
# [7] = target: T1, C-C chemokine receptor type 5; test: Agonist activity at CCR5 receptor in human MOLT4 cells transfected with Gqi5 assessed as calcium mobilization incubated for 15 mins by Fluo-4AM dye based fluorescence analysis; format: functional, cell-based; conditions: MOLT-4
# How it was run: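 CCR5-MOLT-4 cells transfected with Gqi5, tested 48 h post-transfection at 25,000 cells/well in 50:1 HBSS:HEPES buffer. Fluo-4 AM with probenecid loaded for 45 min, then varying ligand concentrations added for 15 min. Fluorescence at 494/516 nm read for 120 s, with buffer alone added at 16 s in place of RANTES. Peak height taken as agonism read-out.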
# Target sequence in this assay (P51681 whole entry, looked up): as the sequence (P51681 whole entry) above
# [8] = system: Human immunodeficiency virus 1; test: Antiviral activity against HIV-1 SF162 infected in human astrocytes assessed as reduction in viral invasion by measuring decrease in Tat protein expression at 100 nM co-treated with morphine prior to viral infection and measured after 18 hrs by luciferase based assay; format: functional, organism-based; conditions: Astrocyte
# How it was run: (§2)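 Primary human astrocytes in 24-well plates transfected with pBlue3'LTR-luc. […] Uninfected cells served as negative control. After about 18–20 h, cells were PBS-rinsed and lysed, and Tat-driven luciferase was measured.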
# [9] = system: Human immunodeficiency virus 1; test: Antiviral activity against HIV-1 BAL infected in human macrophages assessed as reduction in p24 production at 500 nM treated for 1 hr prior to viral infection and measured after 5 days by ELISA; format: functional, organism-based; conditions: Macrophage, time 5.0 day
# How it was run: (§3)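 PBMCs were Ficoll-isolated from leukopak blood and grown in RPMI-1640 with 10% FBS; macrophages came from PBMCs given M-CSF 100 ng/mL for 6 days. Cells at 1 × 10^5/mL were stimulated with IL-2 (100 ng/mL) and PHA (5 µg/mL) for 48 h, then polybrene (2 µg/mL) for 30 min. Compound was added 1 h before R5 HIV-1 BaL (p24 1000 pg/mL). Supernatant and RIPA-lysate p24 were measured by ELISA at day 5.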
# CHO [10] = test: Antagonist activity at CCR5 receptor in CHO cells co-expressing hMOR, CD4 and luciferase reporter assessed as inhibition of CD4-gp120 complex interaction with receptor dimer by measuring inhibition of cell-cell fusion process at 100 nM measured after co-incubation of CHO cells with HEK293 cells …; format: cell-based; conditions: Cricetulus griseus, filed as antagonist, time 18.0 hrs
# [11] = system: Human immunodeficiency virus 1; test: Antiviral activity against HIV-1 BAL infected in human PBMC assessed as reduction in p24 production at 500 nM treated for 1 hr prior to viral infection and measured after 5 days by ELISA; format: functional, organism-based; conditions: time 5.0 day; how it was run: as §3
# CHO [12] = test: Antagonist activity at CCR5 receptor in CHO cells co-expressing hMOR, CD4 and luciferase reporter assessed as inhibition of CD4-gp120 complex interaction with receptor dimer by measuring inhibition of cell-cell fusion process at 100 nM measured after co-incubation of CHO cells with HEK293 cells …; format: cell-based; conditions: Cricetulus griseus, filed as antagonist, time 18.0 hrs; remark: listed apart in the source
# [13] = system: Human immunodeficiency virus 1; test: Antiviral activity against HIV-1 SF162 infected in human astrocytes assessed as reduction in viral invasion by measuring decrease in Tat protein expression at 100 nM treated prior to viral infection and measured after 18 hrs by luciferase based assay; format: functional, organism-based; conditions: Astrocyte; how it was run: as §2
# [14] = system: Human immunodeficiency virus 1; test: Antiviral activity against HIV-1 BAL infected in human PBMC assessed as reduction in p24 production at 1 uM treated for 1 hr prior to viral infection and measured after 5 days by ELISA; format: functional, organism-based; conditions: time 5.0 day; how it was run: as §1
# CHO [15] = test: Binding affinity to CCR5-hMOR heterodimer in CHO cells co-expressing CD4 and luciferase reporter assessed as inhibition of CD4-gp120 complex interaction with receptor dimer by measuring inhibition of cell-cell fusion process at 3000 nM measured after co-incubation of CHO cells with HEK293 cells …; format: cell-based; conditions: time 18.0 hrs
# CHO [16] = test: as above; format: cell-based; conditions: time 18.0 hrs; remark: listed apart in the source
# [17] = target: C-C chemokine receptor type 5 (Macaca mulatta, UniProt P61813); test: Displacement of [125I]MIP-1alpha from CCR5 receptor in rhesus monkey membrane incubated for 120 mins by liquid scintillation counting analysis; format: cell membranes, Cell membrane
# [18] = system: Human immunodeficiency virus 1; test: Antiviral activity against HIV-1 SF162 infected in human astrocytes assessed as reduction in viral invasion by measuring decrease in Tat protein expression at 100 nM treated prior to viral infection and measured after 18 hrs by luciferase based assay relative to maraviroc in presence of morphine; format: functional, Astrocyte
# How it was run: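 Primary human astrocytes carried the transfected pBlue3'LTR-luc reporter. […] Uninfected cells served as negative control. Lysates were taken about 18–20 h later after PBS rinses, and Tat expression was quantified by luciferase luminescence.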
# [19] = system: Human immunodeficiency virus 1; test: Antiviral activity against HIV-1 SF162 infected in human astrocytes assessed as reduction in viral invasion by measuring decrease in Tat protein expression at 100 nM treated prior to viral infection and measured after 18 hrs by luciferase based assay relative to maraviroc; format: functional, Astrocyte
# How it was run: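 Primary human astrocytes in 24-well plates were transfected with the LTR-luciferase reporter pBlue3'LTR-luc. […] Uninfected cells served as negative control. After about 18–20 h, cells were PBS-rinsed and lysed, and luciferase activity was read as Tat expression.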
SMILES,IC50 (Mu-type opioid receptor [1]) [nM],Ki (Mu-type opioid receptor [2]) [nM],IC50 [3] [nM],Activity [7],further results
CNC(=O)COCC(=O)NCCCCCNC(=O)COCC(=O)N[C@@H]1CC[C@@]2(O)[C@H]3Cc4ccc(O)c5c4[C@@]2(CCN3CC2CC2)[C@H]1O5,92.1,0.78,,,
Cc1nnc(C(C)C)n1[C@H]1C[C@H]2CC[C@@H](C1)N2CC[C@H](NC(=O)C1CCC(F)(F)CC1)c1ccc(NC(=O)COCC(=O)NCCCCCNC(=O)COCC(=O)N[C@@H]2CC[C@@]3(O)[C@H]4Cc5ccc(O)c6c5[C@@]3(CCN4CC3CC3)[C@H]2O6)cc1,21.8,3.8,2410,inactive,Activity [4]: inactive; Activity [5]: inactive; Activity [6]: Active
Cc1nnc(C(C)C)n1[C@H]1C[C@H]2CC[C@@H](C1)N2CC[C@H](NC(=O)C1CCC(F)(F)CC1)c1cccc(NC(=O)COCC(=O)NCCCCCCCNC(=O)COCC(=O)N[C@@H]2CC[C@@]3(O)[C@H]4Cc5ccc(O)c6c5[C@@]3(CCN4CC3CC3)[C@H]2O6)c1,17.1,10,1340,inactive,
Cc1nnc(C(C)C)n1[C@H]1C[C@H]2CC[C@@H](C1)N2CC[C@H](NC(=O)C1CCC(F)(F)CC1)c1ccccc1,,,,,Activity [8]: inactive; Activity [9]: Active; Activity (CHO [10]): Active; Activity [11]: Active; Activity (CHO [12]): Active; Activity [13]: Active
CNC(=O)COCC(=O)NCCCCCCCNC(=O)COCC(=O)Nc1cccc([C@H](CCN2[C@@H]3CC[C@H]2C[C@@H](n2c(C)nnc2C(C)C)C3)NC(=O)C2CCC(F)(F)CC2)c1,,,129,inactive,
CNC(=O)COCC(=O)NCCCCCCCCCNC(=O)COCC(=O)N[C@@H]1CC[C@@]2(O)[C@H]3Cc4ccc(O)c5c4[C@@]2(CCN3CC2CC2)[C@H]1O5,41.4,1.11,,,
CNC(=O)COCC(=O)NCCCCCCCNC(=O)COCC(=O)N[C@@H]1CC[C@@]2(O)[C@H]3Cc4ccc(O)c5c4[C@@]2(CCN3CC2CC2)[C@H]1O5,,9.2,,,
CNC(=O)COCC(=O)NCCCCCCCCCNC(=O)COCC(=O)Nc1ccc([C@H](CCN2[C@@H]3CC[C@H]2C[C@@H](n2c(C)nnc2C(C)C)C3)NC(=O)C2CCC(F)(F)CC2)cc1,,,392,inactive,
CNC(=O)COCC(=O)NCCCCCNC(=O)COCC(=O)Nc1ccc([C@H](CCN2[C@@H]3CC[C@H]2C[C@@H](n2c(C)nnc2C(C)C)C3)NC(=O)C2CCC(F)(F)CC2)cc1,,,948,inactive,
Cc1nnc(C(C)C)n1[C@H]1C[C@H]2CC[C@@H](C1)N2CC[C@H](NC(=O)C1CCC(F)(F)CC1)c1ccc(NC(=O)COCC(=O)NCCCCCCCCCNC(=O)COCC(=O)N[C@@H]2CC[C@@]3(O)[C@H]4Cc5ccc(O)c6c5[C@@]3(CCN4CC3CC3)[C@H]2O6)cc1,21.9,6.49,543,inactive,Activity [4]: Active; Activity [14]: Active; Activity [6]: Active
Cc1nnc(C(C)C)n1[C@H]1C[C@H]2CC[C@@H](C1)N2CC[C@H](NC(=O)C1CCC(F)(F)CC1)c1ccc(NC(=O)COCC(=O)NCCCCCCCNC(=O)COCC(=O)N[C@@H]2CC[C@@]3(O)[C@H]4Cc5ccc(O)c6c5[C@@]3(CCN4CC3CC3)[C@H]2O6)cc1,40,3.24,126,inactive,Activity [4]: Active; Activity [8]: Active; Activity (CHO [15]): Active; Activity (CHO [16]): Active; Ki [17]: 239 nM; fold change (FC) [18]: 7; fold change (FC) [19]: 3.3; Activity [5]: Active; Activity [6]: Active; Activity [13]: Active
CNC(=O)COCC(=O)NCCCCCCCNC(=O)COCC(=O)Nc1ccc([C@H](CCN2[C@@H]3CC[C@H]2C[C@@H](n2c(C)nnc2C(C)C)C3)NC(=O)C2CCC(F)(F)CC2)cc1,,,622,inactive,Ki [17]: 151 nM
